From article PMC11661184 (bioRxiv, 2024)
“Also recorded” adds a separate entry of the source.

Tests used:
[1] = test system: hTRPA1^Δ1109–1119; test: TEVC block of residual current, hTRPA1^Δ1109–1119; format: cell-based, human; conditions: 10 µM A-967079
[2] = test system: CaM (Calmodulin-agarose); test: CaM-agarose pulldown of TRPA1 constructs; format: binding; conditions: MBP-tagged, expressed in HEK293T, absence or presence of Ca2+
In short: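 HEK293T cells were transfected with tagged TRPA1 constructs and lysed after 16-24 h in Tris pH 8.0 buffer containing 5 mM DDM and 500 µM EGTA. Free Ca²⁺ was set with CaCl₂, calculated from EGTA constants. 100 µg lysate was incubated with CaM-agarose for 1 h at 4 °C, washed, then eluted with 5 mM EGTA. Detection was by anti-FLAG or anti-MBP immunoblot, with tubulin input control. Enrichment is relative to the maximum within each replicate.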

[3] = target: CaM12 (Homo sapiens, UniProt P0DP23); test: Isothermal titration calorimetry, CaM12; format: binding; conditions: ITC, 2 mM Ca2+
In short: (§1)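 The ITC cell held 15 µM CaM variant and the syringe 810 µM hTRPA1¹⁰⁸⁹⁻¹¹¹⁹ peptide. Both were buffer-matched in storage buffer (50 mM Tris pH 8.0, 150 mM NaCl, 2 mM CaCl₂, 0.1 mM PMSF). There were 35 injections spaced 240 s apart, with stirring at 290 RPM. Data were fitted to a one-site model.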

[4] = target: WT CaM (Homo sapiens, UniProt P0DP23); test: Isothermal titration calorimetry, WT CaM; format: binding; conditions: ITC, 2 mM Ca2+
In short: as §1

[5] = test system: 15N-labeled CaM12; test: 15N-1H HSQC NMR, CaM12; format: binding, human; conditions: 1:1 molar ratio, 25 °C, 700 MHz
[6] = test system: 15N-labeled WT CaM; test: 15N-1H HSQC NMR, WT CaM; format: binding, human; conditions: 1:1 molar ratio, 25 °C, 700 MHz

Row | Compound | Inhibition of residual activity [1] | CaM binding of MBP-tagged C-terminal peptides [2] | Number of binding events observed [3] | Number of binding events observed [4] | Chemical shift perturbations (CSPs) [5] | Chemical shift perturbations (CSPs) [6]
1 | CCC(=N\O)/C(C)=C/c1ccc(F)cc1 [A-967079] | inhibited |  |  |  |  | 
2 | hTRPA1^1089–1119: hTRPA1 distal C-terminus peptide, residues 1089–1119, bacterially purified and liberated from MBP (DRFKKEQMEQRNSRWNTVLRAVKAKTHHLEP) |  | bound CaM in a Ca^2+-dependent manner | single binding event | single binding event | observed predominantly in the C-lobe; also recorded: more CSPs in the C-lobe than WT CaM | observed predominantly in the C-lobe
